The values below come from ChEMBL document CHEMBL1134584 (J Med Chem, 2001).

Assay [1] addresses T1, Somatostatin receptor type 3 (Homo sapiens, UniProt P32745). The experiment in a line: Inhibition of [125 I -Tyr]SRIF-14 binding to membranes isolated from CHO-K1 cells expressing cloned human SRIF receptor (sst-3) subtype. The format is cell membranes.
In assay [2] the target is T2, Somatostatin receptor type 2 (Homo sapiens, UniProt P30874). The experiment in a line: Inhibition of [125 I -Tyr]SRIF-14 binding to membranes isolated from CHO-K1 cells expressing each of the cloned human SRIF receptor (sst-2) subtypes. In kind it is cell membranes. In short, it runs like this: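 Stable CHO-K1 clones transfected with human receptor cDNA in pCMV5. Membranes prepared from these cells, 10-20 µg protein/well, incubated with 0.05-0.1 nM [125I-Tyr11]SRIF-14 in 50 mM HEPES pH 7.4, 0.2% BSA, 5 mM MgCl2 plus protease inhibitors, 50-90 min at 37 °C depending on subtype. GF/C filtration, then counting. Nonspecific binding defined with 0.1 µM SRIF-14. Ki obtained by nonlinear regression.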
T2 sequence (P30874 whole entry): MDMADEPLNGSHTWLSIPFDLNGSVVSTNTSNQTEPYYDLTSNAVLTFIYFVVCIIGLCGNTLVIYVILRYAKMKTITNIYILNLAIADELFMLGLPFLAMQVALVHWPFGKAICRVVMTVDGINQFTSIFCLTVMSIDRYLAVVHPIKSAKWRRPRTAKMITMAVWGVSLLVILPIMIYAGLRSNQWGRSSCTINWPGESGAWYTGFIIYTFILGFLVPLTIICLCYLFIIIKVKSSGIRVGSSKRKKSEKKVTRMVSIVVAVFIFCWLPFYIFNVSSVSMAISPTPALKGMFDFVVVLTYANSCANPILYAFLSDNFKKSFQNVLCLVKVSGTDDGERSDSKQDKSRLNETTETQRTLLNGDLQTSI

The target of assay [3] is Somatostatin receptor type 1 (Homo sapiens, UniProt P30872). The experiment in a line: Inhibition of [125 I -Tyr]SRIF-14 binding to membranes isolated from CHO-K1 cells expressing cloned human SRIF receptor (sst-1) subtype. The format is cell membranes.
Somatostatin receptor type 1, sequence (P30872 whole entry): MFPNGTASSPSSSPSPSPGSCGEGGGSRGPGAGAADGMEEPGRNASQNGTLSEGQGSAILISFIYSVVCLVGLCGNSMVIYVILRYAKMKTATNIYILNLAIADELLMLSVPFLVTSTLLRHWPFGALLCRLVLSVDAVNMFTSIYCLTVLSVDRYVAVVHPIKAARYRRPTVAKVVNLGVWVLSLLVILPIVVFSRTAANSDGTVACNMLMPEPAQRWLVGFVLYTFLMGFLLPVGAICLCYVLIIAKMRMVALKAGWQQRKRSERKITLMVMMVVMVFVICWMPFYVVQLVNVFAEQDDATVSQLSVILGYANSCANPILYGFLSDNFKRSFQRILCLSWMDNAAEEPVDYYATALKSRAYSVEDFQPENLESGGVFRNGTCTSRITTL
In assay [4] the target is Somatostatin receptor type 5 (Homo sapiens, UniProt P35346). The experiment in a line: Inhibition of [125 I -Tyr]SRIF-14 binding to membranes isolated from CHO-K1 cells expressing cloned human SRIF receptor (sst-5) subtype. The format is cell membranes.
Somatostatin receptor type 5, sequence (P35346 whole entry): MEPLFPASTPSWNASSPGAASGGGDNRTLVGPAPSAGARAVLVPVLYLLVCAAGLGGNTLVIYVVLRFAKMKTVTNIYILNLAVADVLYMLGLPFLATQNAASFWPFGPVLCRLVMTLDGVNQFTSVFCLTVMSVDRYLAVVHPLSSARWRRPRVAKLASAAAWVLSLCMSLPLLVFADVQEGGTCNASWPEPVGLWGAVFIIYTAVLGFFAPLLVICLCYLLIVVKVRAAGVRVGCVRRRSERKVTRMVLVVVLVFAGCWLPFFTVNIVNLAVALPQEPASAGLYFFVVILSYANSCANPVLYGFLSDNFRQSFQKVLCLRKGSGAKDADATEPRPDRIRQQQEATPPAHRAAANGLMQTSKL
Assay [5] concerns the target T2, Somatostatin receptor type 2. Kind of assay: Inhibition of [125 I -Tyr]SRIF-14 binding to membranes isolated from CHO-K1 cells expressing cloned human SRIF receptor (sst-2) subtype. The format is cell membranes.
In assay [6] the target is Somatostatin receptor type 4 (Homo sapiens, UniProt P31391). Kind of assay: Inhibition of [125 I -Tyr]SRIF-14 binding to membranes isolated from CHO-K1 cells expressing cloned human SRIF receptor (sst-4) subtype. The format is cell membranes.
Somatostatin receptor type 4, sequence (P31391 whole entry): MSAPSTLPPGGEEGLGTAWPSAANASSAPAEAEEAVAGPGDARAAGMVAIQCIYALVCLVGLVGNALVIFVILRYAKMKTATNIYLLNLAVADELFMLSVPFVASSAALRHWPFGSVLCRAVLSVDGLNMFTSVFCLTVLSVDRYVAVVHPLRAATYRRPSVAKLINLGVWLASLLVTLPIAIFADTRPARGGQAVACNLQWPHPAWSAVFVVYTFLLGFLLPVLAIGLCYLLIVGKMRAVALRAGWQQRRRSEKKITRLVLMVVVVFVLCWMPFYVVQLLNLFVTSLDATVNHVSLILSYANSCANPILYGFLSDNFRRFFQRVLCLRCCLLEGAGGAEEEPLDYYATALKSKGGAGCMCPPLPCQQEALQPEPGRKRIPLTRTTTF
Assay [7] has as its target T1, Somatostatin receptor type 3. Kind of assay: Inhibitory concentration required to inhibit SRIF-14 induced reduction of cAMP in CHO-K1 cells expressing the human sst3 receptor. The format is functional, cell-based.

The structures appear in SMILES notation. Where only a bound is given, the exact number is not on record here.

T1 sequence (P32745 whole entry): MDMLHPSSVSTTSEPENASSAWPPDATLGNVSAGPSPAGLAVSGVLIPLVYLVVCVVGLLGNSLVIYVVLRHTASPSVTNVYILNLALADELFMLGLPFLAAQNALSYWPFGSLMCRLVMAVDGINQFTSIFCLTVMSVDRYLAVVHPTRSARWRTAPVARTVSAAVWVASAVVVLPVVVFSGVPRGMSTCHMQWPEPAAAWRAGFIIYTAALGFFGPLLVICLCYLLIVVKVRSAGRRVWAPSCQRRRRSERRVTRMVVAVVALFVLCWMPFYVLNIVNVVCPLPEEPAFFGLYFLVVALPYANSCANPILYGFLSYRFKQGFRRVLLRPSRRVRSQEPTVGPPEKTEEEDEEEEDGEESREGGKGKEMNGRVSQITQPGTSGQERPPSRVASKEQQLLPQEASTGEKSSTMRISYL

For `CCCCCC1N[C@H](c2nc(-c3ccccc3)c[nH]2)Cc2c1[nH]c1ccccc21` (some centres undefined), in assay [1], the affinity, expressed as Ki, was 11 nM.

`C[C@@H](c1c[nH]c2ccccc12)[C@@H](NC(=O)N1CCC(n2c(=O)[nH]c3ccccc32)CC1)C(=O)N[C@@H](CCCCN)C(=O)OC(C)(C)C` displayed a Ki in assay [2] of 0.01 nM.

Consider `CCCCC1(CCCC)NC(c2nc(-c3ccccc3)c[nH]2)Cc2c1[nH]c1ccc(OCc3ccccc3)cc21` (centres undefined), for which, in assay [1], the Ki was found to be 17 nM.

`CCCCC1(CCCC)N[C@H](c2nc(-c3ccccc3)c[nH]2)Cc2c1[nH]c1ccccc21` [listing 1 of 2 here] displayed a Ki in assay [1] of 0.79 nM.

`CCCCC1(CCCC)N[C@@H](c2nc(-c3ccccc3)c[nH]2)Cc2c1sc1ccccc21` showed a Ki in assay [1] of 430 nM.

For `CCCCCC1(CCCCC)N[C@H](c2nc(-c3ccccc3)c[nH]2)Cc2c1[nH]c1ccccc21`, the Ki was more than 10000 nM in assay [3]; more than 10000 nM in assay [4]; more than 10000 nM in assay [5]; 0.92 nM in assay [1]; more than 10000 nM in assay [6]. In assay [7], this compound registered an IC50 of 0.84 nM.

Consider `CCCCC1(CCCC)N[C@H](c2nc(-c3ccccc3)c[nH]2)Cc2c1[nH]c1ccccc21` [listing 2 of 2 here], for which the Ki is more than 10000 nM in assay [3]; 3700 nM in assay [4]; more than 10000 nM in assay [5]; 3.4 nM in assay [1]; 9800 nM in assay [6]. For the same compound, the IC50 in assay [7] was determined as 6.8 nM.

In assay [1], `CCCCCC1(CCCCC)NC(c2nc(-c3ccccc3)c[nH]2)Cc2c1[nH]c1ccc(C)cc21` (centres undefined) showed an inhibitory constant (Ki) of 6.9 nM. The compound further returned an IC50 in assay [7] of 450 nM.

Turning to `c1ccc(-c2c[nH]c([C@@H]3Cc4c([nH]c5ccccc45)C4(N3)C3CC5CC(C3)CC4C5)n2)cc1` (some centres undefined), the Ki in assay [1] was 84 nM.

With `CC(=O)N1CCC2(CC1)N[C@@H](c1nc(-c3ccccc3)c[nH]1)Cc1c2[nH]c2ccccc12`, the affinity in assay [1] corresponds to a Ki of 71 nM.

Consider `CCC1(CC)N[C@H](c2nc(-c3ccccc3)c[nH]2)Cc2c1[nH]c1ccccc21`, for which the Ki in assay [1] came to 11 nM.

As to `c1ccc(-c2c[nH]c(C3Cc4c([nH]c5ccccc45)C(C4CCCCC4)N3)n2)cc1` (centres undefined), the Ki in assay [3] is 1800 nM; in assay [4] it was more than 10000 nM; in assay [5] it was more than 10000 nM; in assay [6], more than 10000 nM.

Take `O=[N+]([O-])c1ccccc1C1N[C@H](c2nc(-c3ccccc3)c[nH]2)Cc2c1[nH]c1ccccc21` (some centres undefined): the Ki in assay [1] worked out at 200 nM.

For `COc1ccc(C2N[C@H](c3nc(-c4ccccc4)c[nH]3)Cc3c2[nH]c2ccccc32)cc1` (some centres undefined), in assay [1], the Ki came to 60 nM.

`CCCCC1(CCCC)N[C@@H](c2nc(-c3ccccc3)cs2)Cc2c1[nH]c1ccccc21` came in with a Ki in assay [1] of 3800 nM.

`CCCCC1(CCCC)N[C@@H](c2nc(-c3ccccc3)c[nH]2)Cc2c1[nH]c1ccccc21`: the Ki in assay [3] is 3700 nM; in assay [4], 2200 nM; in assay [5], more than 10000 nM; in assay [1], 0.64 nM; in assay [6], 7100 nM. In assay [7], this compound had an IC50 of 2.7 nM.

Take `CCCCC1(CCCC)N[C@H](c2nc(-c3ccccc3)c(-c3ccccc3)[nH]2)Cc2c1[nH]c1ccccc21`: the affinity in assay [1] corresponds to a Ki of 5500 nM.

The compound `CCCCC1(CCCC)NC(c2nc(-c3ccccc3)c[nH]2)Cc2c1[nH]c1ccc(Cl)cc21` (centres undefined) showed a Ki in assay [1] of 3.4 nM. The IC50 in assay [7] was found to be 43 nM.

Take `c1ccc(-c2c[nH]c([C@@H]3Cc4c([nH]c5ccccc45)C(c4ccncc4)N3)n2)cc1` (some centres undefined): the Ki in assay [1] worked out at 320 nM.

In the case of `CN(C)c1ccc(C2N[C@H](c3nc(-c4ccccc4)c[nH]3)Cc3c2[nH]c2ccccc32)cc1` (some centres undefined), in assay [1], the affinity, expressed as Ki, was 33 nM.

Consider `c1ccc(-c2c[nH]c([C@@H]3Cc4c([nH]c5ccccc45)C4(Cc5ccccc5C4)N3)n2)cc1`, for which the Ki in assay [1] worked out at 13 nM.

For the compound `CC1(C2CCCCC2)N[C@H](c2nc(-c3ccccc3)c[nH]2)Cc2c1[nH]c1ccccc21` (some centres undefined), the Ki in assay [3] is 4400 nM; in assay [4] it was more than 10000 nM; in assay [5], more than 10000 nM; in assay [1] it was 0.9 nM; in assay [6] it was more than 10000 nM. The compound further registered an IC50 in assay [7] of 5.4 nM.

`CCCCCCC1(CCCCCC)N[C@H](c2nc(-c3ccccc3)c[nH]2)Cc2c1[nH]c1ccccc21`: in assay [1], the Ki was determined as 28 nM.

As to `c1ccc(-c2c[nH]c(-c3cc4c([nH]c5ccccc54)c(C4CCCCC4)n3)n2)cc1`, in assay [1], the affinity, expressed as Ki, was 750 nM.

For orientation: Ki means the dissociation constant of the complex between target and ligand, obtained from inhibition or displacement. Read a low Ki as a stronger hold on the target. One may read the IC50 as the concentration needed to halve the response being measured. The low end stands for greater potency, the high end for weaker potency.
